# Results from ChEMBL document CHEMBL2176910, “Identification of small molecule inhibitors of amyloid β-induced neuronal apoptosis acting through the imidazoline I(2) receptor” (J Med Chem, 2012).
# Activity calls are given as the source filed them. No cut-off for these calls is given here.
# How the values were obtained:
# [1] = molecular target: Nischarin (Homo sapiens, UniProt Q9Y2I1); test: Inhibition of radioligand binding to imidazole receptor 1 at 10 uM
# [2] = molecular target: Kappa-type opioid receptor (Homo sapiens) (UniProt P41145); test: Inhibition of radioligand binding to KOP receptor at 10 uM
# Chain of Kappa-type opioid receptor (Homo sapiens) (P41145 whole entry): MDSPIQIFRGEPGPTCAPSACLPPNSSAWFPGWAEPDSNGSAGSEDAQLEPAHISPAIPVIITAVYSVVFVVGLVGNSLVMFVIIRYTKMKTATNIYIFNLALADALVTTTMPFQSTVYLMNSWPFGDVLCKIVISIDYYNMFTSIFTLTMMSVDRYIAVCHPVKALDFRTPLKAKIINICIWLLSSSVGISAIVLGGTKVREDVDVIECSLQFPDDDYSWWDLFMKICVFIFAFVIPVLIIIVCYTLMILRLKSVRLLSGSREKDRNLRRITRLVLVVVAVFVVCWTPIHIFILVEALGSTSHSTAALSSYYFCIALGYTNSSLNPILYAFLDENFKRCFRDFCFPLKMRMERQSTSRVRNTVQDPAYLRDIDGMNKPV
# Procedure, shortened: (§1)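 Part of an in vitro radioligand binding panel. Each target was tested against a potent standard radioligand for that site. The read-out was percent inhibition of specific binding, reported as an average value.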
# [3] = Displacement of [3H]idazoxan from rat cerebral cortex imidazole receptor 2 in presence of 1 uM yohimbine; format: tissue-based
# [4] = organism: Rattus norvegicus; test: Displacement of [3H]idazoxan from rat cerebral cortex imidazole receptor 2 at 10 uM in presence of 1 uM yohimbine; format: tissue-based
# [5] = molecular target: D(2) dopamine receptor (Homo sapiens) (UniProt P14416); test: Inhibition of radioligand binding to D2L receptor at 10 uM; procedure, shortened: as §1
# Chain of D(2) dopamine receptor (Homo sapiens) (P14416 whole entry): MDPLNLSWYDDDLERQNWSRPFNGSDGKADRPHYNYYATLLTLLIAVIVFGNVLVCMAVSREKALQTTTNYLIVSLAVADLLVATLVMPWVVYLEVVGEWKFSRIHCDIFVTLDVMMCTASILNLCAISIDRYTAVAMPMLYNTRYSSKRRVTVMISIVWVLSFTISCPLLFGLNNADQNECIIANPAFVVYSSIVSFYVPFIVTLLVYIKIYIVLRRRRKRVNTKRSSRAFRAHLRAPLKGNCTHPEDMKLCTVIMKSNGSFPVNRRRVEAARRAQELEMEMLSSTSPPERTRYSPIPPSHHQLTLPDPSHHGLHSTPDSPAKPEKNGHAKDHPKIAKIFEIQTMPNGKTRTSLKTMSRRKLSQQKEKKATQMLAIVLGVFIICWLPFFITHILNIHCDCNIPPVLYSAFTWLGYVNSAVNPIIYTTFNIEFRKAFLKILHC
# [6] = molecular target: T1, Muscarinic acetylcholine receptor M4 (Homo sapiens) (UniProt P08173); test: Inhibition of radioligand binding to muscarinic M4 receptor at 10 uM; procedure, shortened: as §1
# T1 sequence (whole entry): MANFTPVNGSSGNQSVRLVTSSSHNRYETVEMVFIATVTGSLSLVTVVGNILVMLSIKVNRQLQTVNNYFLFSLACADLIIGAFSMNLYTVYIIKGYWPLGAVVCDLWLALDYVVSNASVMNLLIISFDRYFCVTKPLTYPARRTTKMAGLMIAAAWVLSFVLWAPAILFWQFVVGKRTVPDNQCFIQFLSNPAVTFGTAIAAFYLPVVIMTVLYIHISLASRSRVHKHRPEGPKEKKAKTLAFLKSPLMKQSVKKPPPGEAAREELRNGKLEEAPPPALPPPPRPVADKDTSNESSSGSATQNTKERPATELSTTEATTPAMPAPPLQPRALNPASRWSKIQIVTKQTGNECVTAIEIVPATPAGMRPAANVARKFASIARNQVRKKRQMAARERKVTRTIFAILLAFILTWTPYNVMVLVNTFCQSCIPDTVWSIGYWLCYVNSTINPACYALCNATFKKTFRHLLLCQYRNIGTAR
# [7] = molecular target: Melanocortin receptor 4 (Homo sapiens) (UniProt P32245); test: Inhibition of radioligand binding to MC4R at 10 uM
# Chain of Melanocortin receptor 4 (Homo sapiens) (P32245 whole entry): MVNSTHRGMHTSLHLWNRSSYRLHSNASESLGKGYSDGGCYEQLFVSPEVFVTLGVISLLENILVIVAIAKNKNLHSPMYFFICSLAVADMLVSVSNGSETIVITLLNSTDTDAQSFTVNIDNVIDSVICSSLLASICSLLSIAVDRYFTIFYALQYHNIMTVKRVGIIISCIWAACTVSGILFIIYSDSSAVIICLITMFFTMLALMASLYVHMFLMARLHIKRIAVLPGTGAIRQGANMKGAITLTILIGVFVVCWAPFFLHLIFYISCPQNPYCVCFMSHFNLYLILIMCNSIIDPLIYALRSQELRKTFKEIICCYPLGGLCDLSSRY
# [8] = molecular target: T2, 5-hydroxytryptamine receptor 2C (Homo sapiens) (UniProt P28335); test: Inhibition of radioligand binding to 5HT2C at 10 uM; procedure, shortened: as §1
# T2 sequence (whole entry): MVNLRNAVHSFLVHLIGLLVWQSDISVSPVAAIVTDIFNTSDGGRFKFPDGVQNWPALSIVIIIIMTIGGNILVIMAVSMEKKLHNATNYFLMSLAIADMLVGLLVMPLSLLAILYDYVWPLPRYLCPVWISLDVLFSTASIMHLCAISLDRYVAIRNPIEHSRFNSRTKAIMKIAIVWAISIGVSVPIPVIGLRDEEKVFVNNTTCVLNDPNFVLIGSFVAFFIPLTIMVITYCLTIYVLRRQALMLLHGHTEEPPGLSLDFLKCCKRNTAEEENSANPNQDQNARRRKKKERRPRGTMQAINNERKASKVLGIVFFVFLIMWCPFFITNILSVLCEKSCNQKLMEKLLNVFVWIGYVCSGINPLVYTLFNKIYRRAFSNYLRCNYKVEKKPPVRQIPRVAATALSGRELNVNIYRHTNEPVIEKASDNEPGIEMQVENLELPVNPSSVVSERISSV
# [9] = molecular target: Mu-type opioid receptor (Homo sapiens) (UniProt P35372); test: Inhibition of radioligand binding to MOP receptor at 10 uM; procedure, shortened: as §1
# Chain of Mu-type opioid receptor (Homo sapiens) (P35372 whole entry): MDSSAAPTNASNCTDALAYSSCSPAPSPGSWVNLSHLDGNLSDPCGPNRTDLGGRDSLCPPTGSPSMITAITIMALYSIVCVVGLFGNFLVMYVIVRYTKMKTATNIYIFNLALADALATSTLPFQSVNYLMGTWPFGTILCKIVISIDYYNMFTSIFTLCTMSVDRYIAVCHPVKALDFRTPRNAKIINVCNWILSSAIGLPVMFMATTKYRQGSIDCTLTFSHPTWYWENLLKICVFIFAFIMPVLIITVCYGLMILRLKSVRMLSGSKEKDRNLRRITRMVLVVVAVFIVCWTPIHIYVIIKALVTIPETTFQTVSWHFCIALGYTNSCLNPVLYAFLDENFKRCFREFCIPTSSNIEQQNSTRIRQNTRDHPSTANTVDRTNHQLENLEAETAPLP
# [10] = Inhibition of radioligand binding to N-methyl D-aspartate receptor phencyclidine binding site at 10 uM
# Procedure, shortened: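 Radioligand binding panel. Values are average percentages of inhibition of specific binding, measured against potent standard ligands for each target.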
# [11] = molecular target: Delta-type opioid receptor (Homo sapiens) (UniProt P41143); test: Inhibition of radioligand binding to DOP receptor at 10 uM; procedure, shortened: as §1
# Chain of Delta-type opioid receptor (Homo sapiens) (P41143 whole entry): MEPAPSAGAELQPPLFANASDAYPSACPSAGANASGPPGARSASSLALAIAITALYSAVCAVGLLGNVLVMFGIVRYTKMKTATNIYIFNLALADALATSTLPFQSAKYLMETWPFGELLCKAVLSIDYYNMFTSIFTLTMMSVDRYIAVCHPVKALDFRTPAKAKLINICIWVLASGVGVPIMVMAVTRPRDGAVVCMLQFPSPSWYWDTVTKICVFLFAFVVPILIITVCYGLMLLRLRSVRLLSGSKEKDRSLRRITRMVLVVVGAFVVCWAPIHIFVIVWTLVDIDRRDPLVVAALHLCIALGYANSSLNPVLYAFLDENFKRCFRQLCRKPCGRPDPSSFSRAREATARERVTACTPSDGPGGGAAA
# [12] = molecular target: T3, Muscarinic acetylcholine receptor M5 (Homo sapiens) (UniProt P08912); test: Inhibition of radioligand binding to muscarinic M5 receptor at 10 uM; procedure, shortened: as §1
# T3 sequence (whole entry): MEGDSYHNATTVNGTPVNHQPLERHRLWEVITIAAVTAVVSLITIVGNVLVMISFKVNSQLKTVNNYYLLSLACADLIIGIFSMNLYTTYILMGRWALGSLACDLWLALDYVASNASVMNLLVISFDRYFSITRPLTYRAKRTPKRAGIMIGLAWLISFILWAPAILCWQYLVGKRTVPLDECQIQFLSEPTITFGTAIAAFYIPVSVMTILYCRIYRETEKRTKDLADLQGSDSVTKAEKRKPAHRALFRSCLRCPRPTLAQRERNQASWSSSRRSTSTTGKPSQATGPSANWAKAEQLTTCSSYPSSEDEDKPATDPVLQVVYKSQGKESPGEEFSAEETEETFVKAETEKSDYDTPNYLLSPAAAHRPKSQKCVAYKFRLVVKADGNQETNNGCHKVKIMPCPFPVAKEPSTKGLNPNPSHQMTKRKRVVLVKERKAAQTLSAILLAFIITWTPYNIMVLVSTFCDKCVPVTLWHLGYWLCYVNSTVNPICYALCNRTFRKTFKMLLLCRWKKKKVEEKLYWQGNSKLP
# [13] = molecular target: 5-hydroxytryptamine receptor 2A (Homo sapiens) (UniProt P28223); test: Inhibition of radioligand binding to 5HT2A at 10 uM; procedure, shortened: as §1
# Chain of 5-hydroxytryptamine receptor 2A (Homo sapiens) (P28223 whole entry): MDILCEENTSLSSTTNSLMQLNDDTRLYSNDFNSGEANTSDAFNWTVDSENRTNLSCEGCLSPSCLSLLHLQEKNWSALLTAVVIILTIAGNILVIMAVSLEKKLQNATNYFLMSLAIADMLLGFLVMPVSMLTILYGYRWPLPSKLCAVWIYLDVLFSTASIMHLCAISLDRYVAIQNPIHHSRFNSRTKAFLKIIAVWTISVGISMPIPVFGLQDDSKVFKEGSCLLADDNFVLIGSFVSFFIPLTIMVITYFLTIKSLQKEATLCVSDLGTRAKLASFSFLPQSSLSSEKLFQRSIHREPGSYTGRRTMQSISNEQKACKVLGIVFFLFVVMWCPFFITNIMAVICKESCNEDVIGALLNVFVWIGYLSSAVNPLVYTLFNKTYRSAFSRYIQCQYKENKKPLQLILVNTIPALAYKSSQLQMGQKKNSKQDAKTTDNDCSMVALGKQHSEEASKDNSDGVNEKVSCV
# [14] = test system: Hippocampal neuron; test: Neuroprotective activity in mouse hippocampal neurons assessed as Abeta-induced neuronal apoptosis at 30 uM pre-incubated for 4 hrs before Abeta challenge for 72 hrs by TUNEL assay (reference value: 100%); format: functional; details: Hippocampus
# Procedure, shortened: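 Aggregated Aβ (20 μM, 72 h) was applied to primary mouse hippocampal neurons with or without compound at 30 μM. Apoptosis was scored by TUNEL as the percentage of positive nuclei among total nuclei, referred to Aβ alone (100%). Medium-only cells were the negative control and DNase the positive control. n = 4, mean ± SEM, two-tailed Student's test.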
# [15] = test system: Hippocampal neuron; test: Neuroprotective activity against Abeta-induced neuronal apoptosis in mouse hippocampal neurons assessed as reduction in DNA fragmentation at 30 uM pre-incubated for 4 hrs before Abeta challenge for 72 hrs by immunofluorescence microscopy; format: functional, tissue-based; details: Hippocampus
# Procedure, shortened: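 Primary mouse hippocampal neurons were exposed to Aβ (20 μM, 72 h) alone or with compound. Double immunofluorescence microscopy was then run for DNA fragmentation (TUNEL, green) and total neuronal nuclei (NeuN, red), with merged images. DNase-treated cells served as positive control.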
# Chain of Nischarin (Q9Y2I1 whole entry): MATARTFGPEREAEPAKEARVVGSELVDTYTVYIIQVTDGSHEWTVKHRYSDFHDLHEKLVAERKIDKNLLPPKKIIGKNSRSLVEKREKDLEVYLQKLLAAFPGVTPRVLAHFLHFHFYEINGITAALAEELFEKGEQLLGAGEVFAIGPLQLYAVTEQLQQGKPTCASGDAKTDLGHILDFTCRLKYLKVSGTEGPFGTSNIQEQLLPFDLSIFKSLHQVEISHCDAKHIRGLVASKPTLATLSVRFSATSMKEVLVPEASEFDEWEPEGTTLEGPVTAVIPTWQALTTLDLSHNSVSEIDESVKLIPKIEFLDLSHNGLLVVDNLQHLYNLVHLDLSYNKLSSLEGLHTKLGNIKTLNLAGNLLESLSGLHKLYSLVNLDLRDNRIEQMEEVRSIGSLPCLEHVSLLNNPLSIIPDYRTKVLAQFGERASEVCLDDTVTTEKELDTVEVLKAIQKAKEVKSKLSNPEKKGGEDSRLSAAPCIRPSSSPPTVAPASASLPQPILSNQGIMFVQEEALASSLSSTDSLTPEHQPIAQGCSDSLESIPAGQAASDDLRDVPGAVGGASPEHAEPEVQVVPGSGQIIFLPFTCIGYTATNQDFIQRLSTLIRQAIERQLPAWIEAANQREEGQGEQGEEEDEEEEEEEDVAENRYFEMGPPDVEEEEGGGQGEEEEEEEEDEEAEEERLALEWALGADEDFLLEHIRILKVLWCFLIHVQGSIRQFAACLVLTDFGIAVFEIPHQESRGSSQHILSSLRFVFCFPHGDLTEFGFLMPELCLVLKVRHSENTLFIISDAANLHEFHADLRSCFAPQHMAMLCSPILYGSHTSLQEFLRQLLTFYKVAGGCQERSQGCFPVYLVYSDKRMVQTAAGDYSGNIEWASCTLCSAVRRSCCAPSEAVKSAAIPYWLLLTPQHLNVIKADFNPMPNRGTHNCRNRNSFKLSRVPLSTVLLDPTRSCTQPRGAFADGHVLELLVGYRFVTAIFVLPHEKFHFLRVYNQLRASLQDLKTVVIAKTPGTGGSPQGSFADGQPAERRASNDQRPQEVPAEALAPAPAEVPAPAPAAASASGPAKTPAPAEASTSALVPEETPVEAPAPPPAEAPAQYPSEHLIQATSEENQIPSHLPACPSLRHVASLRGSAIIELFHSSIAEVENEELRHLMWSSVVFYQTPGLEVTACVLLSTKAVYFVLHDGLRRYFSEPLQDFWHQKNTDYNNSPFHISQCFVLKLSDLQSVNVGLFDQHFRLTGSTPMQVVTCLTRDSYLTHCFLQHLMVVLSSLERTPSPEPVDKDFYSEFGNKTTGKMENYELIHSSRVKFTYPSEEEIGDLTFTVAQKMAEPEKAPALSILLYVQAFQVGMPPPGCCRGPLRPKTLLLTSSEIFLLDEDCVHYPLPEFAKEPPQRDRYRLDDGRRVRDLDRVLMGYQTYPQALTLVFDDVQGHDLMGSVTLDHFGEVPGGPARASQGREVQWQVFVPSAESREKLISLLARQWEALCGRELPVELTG
Compound,inhibition [1] [%],inhibition [2] [%],Ki [3] [µM],inhibition [4] [%],inhibition [5] [%],inhibition [6] [%],inhibition [7] [%],inhibition [8] [%],inhibition [9] [%],inhibition [10],inhibition [11] [%],inhibition [12] [%],inhibition [13] [%],Activity [14],Activity [15]
CN1CCNC(c2ccccc2)C1 (stereo not given),36,< 20,18,41,< 20,< 20,< 20,< 20,< 20,inactive,< 20,< 20,< 20,Active,Active
NCC12CCC3CC(CC3C1)C2 (stereo not given),< 20,< 20,26,34,< 20,< 20,< 20,< 20,< 20,inactive,< 20,< 20,< 20,Active,Active
CN(C)C(CN)c1ccccc1Cl (stereo not given),< 20,< 20,14,43,< 20,< 20,< 20,< 20,< 20,inactive,< 20,< 20,< 20,Active,Active
